Assay results from ChEMBL document CHEMBL1765053, “Synthetic mimics of antimicrobial peptides from triaryl scaffolds” (J Med Chem, 2011).
Converted amounts (≈) assume the structure as drawn.

Experiments:
Klebsiella pneumoniae = test: Antibacterial activity against Klebsiella pneumoniae ATCC 13883 after 18 hrs by microbroth dilution method; type: functional; conditions: ATCC 13883, 18 h
How it was run: (§1)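 Hancock modification of CLSI broth microdilution, adjusted to limit compound adsorption to surfaces and precipitation. Bacteria grown overnight in Mueller-Hinton broth at 37 °C. Compounds tested as di-TFA salts or diamine, from DMSO/Hancock solution (0.01% acetic acid, 0.2% BSA) 2-fold stocks diluted 10-fold into culture. Final 100 to 0.05 μg/mL, duplicate. Growth read as OD600 after 18 h at 37 °C. MIC taken as >90% growth inhibition.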

Staphylococcus aureus = test: Antibacterial activity against Staphylococcus aureus ATCC 27660 after 18 hrs by microbroth dilution method; type: functional; conditions: ATCC 27660, 18 h; how it was run: as §1
[1] = Toxicity in human RBC assessed as hemolysis after 1 hr; type: cell-based, Erythrocyte; conditions: human red blood cells (RBC)
How it was run: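 RBCs spun down from human whole blood and diluted in TBS to a 0.22% stock suspension. Serial 1:2 dilutions of compound in water added, highest final 1000 μg/mL. Shaken 1 h at 37 °C, then centrifuged 3000 rpm for 5 min. Supernatant diluted into water and released hemoglobin quantified. HC50 is the lowest concentration lysing 50% of RBCs.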

Escherichia coli = test: Antibacterial activity against Escherichia coli ATCC 25922 after 18 hrs by microbroth dilution method; type: functional; conditions: ATCC 25922, 18 h; how it was run: as §1

Row | MIC (Klebsiella pneumoniae) [µg/mL] | MIC (Staphylococcus aureus) [µg/mL] | MIC (Escherichia coli) [µg/mL] | Compound | HC50 at 1 h [1] [µg/mL]
1 | > 100 | 25 | 50 | NCCC(=O)Nc1ccc(C(F)(F)F)cc1-c1ccc(-c2cc(C(F)(F)F)ccc2NC(=O)CCN)nc1.O=C(O)C(F)(F)F.O=C(O)C(F)(F)F | 356
2 | 100 | 12.5 | 50 | CC(C)(C)c1ccc(NC(=O)CCN)c(-c2ccc(-c3cc(C(C)(C)C)ccc3NC(=O)CCN)nn2)c1.O=C(O)C(F)(F)F.O=C(O)C(F)(F)F | 82.5
3 | 25 | 3.13 | 12.5 | NCCC(=O)Nc1ccc(C(F)(F)F)cc1-c1ccc(-c2cc(C(F)(F)F)ccc2NC(=O)CCN)cc1.O=C(O)C(F)(F)F.O=C(O)C(F)(F)F | 36.5
4 | 12.5 | 3.13 | 6.25 | CC(C)(C)c1ccc(NC(=O)CCCCN)c(-c2ccc(-c3cc(C(C)(C)C)ccc3NC(=O)CCCCN)cc2)c1.O=C(O)C(F)(F)F.O=C(O)C(F)(F)F | 34.5
5 | 25 | 12.5 | 12.5 | CC(C)(C)c1ccc(NC(=O)CCN)c(-c2ccc(-c3cc(C(C)(C)C)ccc3NC(=O)CCN)nc2)c1.O=C(O)C(F)(F)F.O=C(O)C(F)(F)F | 39
6 | > 50 | 50 | 50 | NCCC(=O)Nc1ccccc1-c1ccc(-c2ccccc2NC(=O)CCN)nn1.O=C(O)C(F)(F)F.O=C(O)C(F)(F)F | > 1000
7 | 50 | 25 | 50 | NCCC(=O)Nc1ccc(C(F)(F)F)cc1-c1ccc(-c2cc(C(F)(F)F)ccc2NC(=O)CCN)nn1.O=C(O)C(F)(F)F.O=C(O)C(F)(F)F | 191
8 | – | 8 | 16 | H-GIGKFLKKAKKFGKAFVKILKK-NH2 [PEXIGANAN] | 120
9 | 25 (≈ 43.6 µM) | 12.5 (≈ 21.8 µM) | 25 (≈ 43.6 µM) | CC(C)(C)c1ccc(NC(=O)CCCCN)c(-c2ccc(-c3cc(C(C)(C)C)ccc3NC(=O)CCCCN)nn2)c1 | –
10 | 12.5 | 3.13 | 6.25 | CC(C)(C)c1ccc(NC(=O)CCN)c(-c2ccc(-c3cc(C(C)(C)C)ccc3NC(=O)CCN)cc2)c1.O=C(O)C(F)(F)F.O=C(O)C(F)(F)F | 6.46
11 | 12.5 | 0.78 | 6.25 | CC(C)(C)c1ccc(NC(=O)CCCCNC(=N)N)c(-c2ccc(-c3cc(C(C)(C)C)ccc3NC(=O)CCCCNC(=N)N)cc2)c1.O=C(O)C(F)(F)F.O=C(O)C(F)(F)F | 12.8
